The list is not random: actives were taken first. Their share in the collection is about 2.3%.
MsrA inhibitor = bovine MsrA inhibition | AID 651718 | 360,000 compounds, 0.75% hits | purified bovine MsrA, absorbance read-out | inhibition, % at 15.5 µM; in the data active = inhibition above about 4.5%;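 also: 0% = vehicle wells with enzyme and 100% = reference inhibitor wells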
MC4R antagonist = human MC4R antagonism in cAMP assay; inhibition, % at 6.5 µM; AID 540295; MC4R-expressing cells, MTII-stimulated cAMP, LANCE TR-FRET; 360,000 compounds, 0.48% hits;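 active = inhibition above its plate's cutoff, the mean of tested wells on that plate plus 3 SD, cut at about 29% in these data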;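 also: 0% = Melanotan II alone and 100% = Melanotan II plus saturating MCL0020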
Target sequence (P32245 whole entry, looked up): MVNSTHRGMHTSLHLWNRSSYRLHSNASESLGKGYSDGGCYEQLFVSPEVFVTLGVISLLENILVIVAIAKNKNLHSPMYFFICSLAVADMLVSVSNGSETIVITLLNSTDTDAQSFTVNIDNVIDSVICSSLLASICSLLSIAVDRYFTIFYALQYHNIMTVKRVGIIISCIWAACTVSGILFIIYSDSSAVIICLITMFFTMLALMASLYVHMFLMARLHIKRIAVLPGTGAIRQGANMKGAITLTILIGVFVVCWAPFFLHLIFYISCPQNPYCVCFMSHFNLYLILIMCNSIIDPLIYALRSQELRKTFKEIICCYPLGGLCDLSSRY
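Assay system: U2OS-MC4R stable cell line; Also added: Melanotan II; Technique: Eu-cAMP/anti-cAMP TR-FRET, emission 671 nm; Times: 30-min compound, 1-h challenge, 1-h detection, room temperature.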
MC4R barr agon = activates human MC4R beta-arrestin recruitment; U2OS MC4R beta-arrestin complementation, luminescence; percent of melanotan II response, DMSO zero; activation, % at 8.9 µM; 360,000 compounds, 0.98% hits; AID 540308;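 active = activation above a per-plate cutoff, the mean activation of sample wells on that plate plus 3 SD, cut at about 8% in these data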
bovine MsrA act = activates bovine MsrA enzyme; purified bovine MsrA, absorbance read-out; activation, % at 10.6 µM; 360,000 compounds, 0.3% hits; in the data active = activation above about 7.5%;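 also: 0% = vehicle and 100% = reference activator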
MC4R barr conf = human MC4R beta-arrestin agonism confirmation | shares compounds with MC4R barr agon | U2OS MC4R beta-arrestin recruitment, luminescence; scaled DMSO 0%, Melanotan II 100% | activation, % at 8.9 µM | 2,400 compounds, 31% hits;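 active = mean activation across replicates above the hit cutoff set in the earlier primary screen, cut at about 8% in these data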
MOR DOR agonist = OPRM1-OPRD1 heterodimer agonism counter-screen. shares compounds with MC4R barr agon. U2OS PathHunter beta-arrestin, beta-gal luminescence; percent of deltorphin B response, DMSO zero. activation, % at 9.2 µM. 2,400 compounds, 5.8% hits. AID 602194;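 active = mean activation across replicates exceeds the hit threshold derived in the earlier primary screen, cut at about 18% in these data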;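 also: 100% = deltorphin B at 0.9 µM final and 0% = DMSO alone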
* marks the source's active call; other numbers are inactive results; / = no result given.

SMILES	MsrA inhibitor	MC4R antagonist	MC4R barr agon	bovine MsrA act	MC4R barr conf	MOR DOR agonist
CNC(=O)/C(C#N)=C/c1ccc(-c2nc3ccccc3s2)o1	0	-9	38*	-3	1	5
Cc1ccc[n+](CC(=O)Nc2ccc([N+](=O)[O-])cc2Cl)c1	3	5	-2	-3	/	/
Cc1ccc(NC(=O)C(C)OC(=O)CCC2CCCCC2)cc1 (stereo not drawn)	0	7	11*	1	3	6
Cc1ccc2cc3c(NC(=O)c4ccco4)nn(CC(C)C)c3nc2c1	1	7	13*	3	-2	3
O=C(c1cccc(Br)c1)N1CCN(c2ccc(N3CCOCC3)nn2)CC1	-1	0	-2	-5	/	/
CCCOc1ccc(F)cc1-c1cc(C(=O)Nc2ccc(C(C)C)cc2)[nH]n1	1	8	21*	-8	5	4
COc1ccc(CCn2c(C)cc(C(=O)COC(=O)c3ccc(O)cc3O)c2C)cc1	1	13	25*	-3	9.3*	10
Oc1ccc[n+](CCCCC[n+]2cccc(O)c2)c1	3	5	-1	-3	/	/
CC(=O)N1CCN(c2ncnc3sc(-c4ccccc4)cc23)CC1	1	10	-1	-4	/	/
CCOc1ccc(Nc2oc(-c3cccs3)nc2C#N)cc1	1	-2	18*	-8	5	10
Cc1ccc(NC(=O)C(C)c2ccc(-c3ccccc3)c(F)c2)c(C)c1 (stereo not drawn)	0	11	9.6*	4	2	5
Cc1ccc(-n2nc3c(c2NC(=O)c2ccc4c(c2)OCO4)CS(=O)C3)cc1 (stereo not drawn)	0	7	-1	1	/	/
Cc1nn2cc(-c3ccccc3)nc2[nH]c1=O	2	8	-1	-3	/	/
CCOc1ccc(Nc2oc(-c3ccco3)nc2C#N)cc1	2	9	2	-1	/	/
O=C(NCC1OCCc2ccccc21)c1ccc(NC(=O)c2ccc(Cl)cc2Cl)cc1 (stereo not drawn)	0	-8	15*	-3	2	2
COc1cc(C(F)(F)F)nc2ccc(C#CCOC(=O)Nc3ccccc3)cc12	1	6	14*	-6	6	6
O=C(CNCC1CCCCC1)Nc1ccc(OC(F)(F)F)cc1	0	-3	15*	0	8	9
COc1ccc(-c2nc(NC(=O)c3n[nH]c(=O)c4ccccc34)sc2C)cc1	0	5	14*	-1	6	4
Oc1ccc(N2CCN(c3ncnc4sc(-c5ccccc5)cc34)CC2)cc1	2	4	48*	-4	34*	12
O=C(COC(=O)C1CCCN1C(=O)C12CC3CC(CC(C3)C1)C2)c1ccc(Br)cc1 (stereo not drawn)	-1	0	14*	-3	5	3
Cc1ccc2nc(-c3ccc(NC(=O)CN4CCN(c5ccccn5)CC4)cc3)sc2c1	1	19	10.0*	1	1	3
C=CCNC(=O)c1ccc([N+](=O)[O-])c(Cl)c1	0	4	-2	-3	/	/
c1ccc(N2CCN(c3nc4ccccc4n4nnnc34)CC2)cc1	-1	1	1	-4	/	/
COC(=O)c1cc2n(n1)CCN(Cc1ccc(OC)cc1)C2=O	0	1	-1	-2	/	/
COc1cc(OC)cc(C(=O)N[C@H](C(=O)OCn2nnc3ccccc3c2=O)C(C)C)c1	0	16	-2	-1	/	/
SMILES	MsrA inhibitor	MC4R antagonist	MC4R barr agon	bovine MsrA act	MC4R barr conf	MOR DOR agonist
COc1ccc(OC)c(/C=N\NC(=O)c2ccc(-c3ccccc3)cc2)c1	1	5	-2	-5	/	/
O=C(NCc1ccccc1)C1=C[C@H](C2CC2)C[C@H](OCCCCO)O1	1	6	0	0	/	/
CC(=O)Nc1nn(CC(C)C)c2nc3ccc(C)cc3cc12	-1	-9	-1	-3	/	/
O=C(Cn1nc(-c2ccccc2)ccc1=O)Nc1ccc(NC(=O)c2ccccn2)cc1	1	9	14*	-2	22*	22*
COc1cc(S(=O)(=O)Nc2ccc(C)cc2)ccc1N=Cc1c(C)c(C#N)c(=O)n(C)c1O	3	-9	-2	-7	/	/
O=C1C2CC=C(Cl)CC2C(=O)N1c1ncn[nH]1 (stereo not drawn)	0	5	-1	-9	/	/
CC1(C)SC[C@H](C(=O)Nc2cccc(Cl)c2)N1C=O	0	0	-3	-3	/	/
CCc1nnc(NC(=O)CCC(=O)N2CCN(c3ccccn3)CC2)s1	0	5	-1	-1	/	/
COc1c(F)c(F)c(C(=O)Nc2ccc(N3CCN(Cc4ccccc4)CC3)cc2)c(F)c1F	1	13	11*	3	2	4
Cc1ccc2nc(-c3ccc(NC(=O)CSc4nc(N)cc(=O)[nH]4)cc3)sc2c1	1	9	13*	-5	6	2
COc1ccc(CN2CCn3ncc(C(=O)Nc4cc(C)cc(C)c4)c3C2=O)cc1	1	5	32*	-10	0	10
COc1ccc(OCc2n(CC(=O)OC3CC(C)CCC3C(C)C)c3ccccc3[n+]2C)cc1 (stereo not drawn)	-1	-6	38*	-12	11*	9
CC(OC(=O)CCC1CCCCC1)C(=O)Nc1ccc(S(N)(=O)=O)cc1 (stereo not drawn)	1	0	-2	-6	/	/
O=C(O)c1ccn[nH]1	/	3	0	-5	/	/
CCCCNc1nc(CC)c2c(c1C#N)CCCC2	1	0	1	2	/	/
CCOC(=O)c1c(C)[nH]c(C(=O)OCC(=O)NC(C)(C)C)c1C	1	0	-2	-5	/	/
Nc1nc(NCc2ccccc2)nc(NCCO)c1[N+](=O)[O-]	4	1	0	-7	/	/
O=C(CCl)Nc1cccc(S(=O)(=O)NC2=NCCC2)c1	1	0	-3	-2	/	/
COc1ccc(S(=O)(=O)Cc2ccc(C(=O)N3CC(C)CC(C)C3)o2)cc1 (stereo not drawn)	0	12	0	-1	/	/
N#C/C(=C\c1ccc(-c2nc3ccccc3s2)o1)C(N)=O	0	-28	21*	0	3	7
Nc1ccc(Cl)c(-c2nc3ncccc3o2)c1	0	8	-4	-1	/	/
COc1ccc(NC(=O)COC(=O)CCC2CCCCC2)cc1	2	7	9.9*	-1	0	8
Cc1nc2ccc(F)cc2cc1C(=O)Nc1ccc(Cl)c(Cl)c1	0	-1	9.9*	-4	-2	6

Screening data (PubChem BioAssay)
